In ChEMBL document CHEMBL2093137, “WHO-TDR NTD Screening”:
Values after ≈ are worked out from the molar mass of the structure shown.

Assays:
[1] = test system: Trypanosoma cruzi; assay: WHO-TDR: Chagas disease; format: functional, organism-based, Homo sapiens; settings: MRC5
Outline: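 Whole-organism screen of a 10,000-compound diverse library from Life Chemicals, filtered for drug-likeness and reactive groups, against intracellular amastigotes of Trypanosoma cruzi Tulahuen CL2 beta-galactosidase strain grown in MRC-5SV2 human lung fibroblast host cells. The assay followed previously published standard procedures, with a reference drug as positive control. Antiparasitic potency is reported as IC50.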

[2] = test system: Onchocerca ochengi; assay: WHO-TDR: Onchocerciasis; format: functional; design: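 at 12.5 µM on microfilariae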
Outline: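 Onchocerca ochengi or Onchocerca lienalis, animal pathogens used as surrogates for the human parasite, were screened as whole microfilariae against a 10,000-compound diverse library from Life Chemicals. The reported measures of activity are percent inhibition and IC50.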

[3] = test system: Leishmania infantum; assay: WHO-TDR: Leishmaniasis; format: functional, organism-based, Mus musculus; settings: Macrophage
Outline: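 IC50 values describe antiparasitic potency in this whole-organism screen. Leishmania infantum MHOM/MA(BE)/67 amastigotes were tested inside murine peritoneal macrophages against a 10,000-compound diverse Life Chemicals library. A reference drug served as positive control.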

[4] = test system: Schistosoma mansoni; assay: WHO-TDR: Schistosomiasis; format: functional; design: concentration or dose not given beside the values
Outline: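 Larval and/or adult Schistosoma mansoni (Puerto Rican strain) were tested whole against 10,000 diverse compounds from Life Chemicals. The procedure was a previously published standard one, using a reference drug as positive control. Results are expressed as percent inhibition and IC50.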

[5] = test system: Plasmodium falciparum K1; assay: WHO-TDR: Malaria; format: functional, organism-based, Homo sapiens; settings: Erythrocyte
Outline: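 Life Chemicals supplied the diverse library of 10,000 compounds, which had been filtered for drug-likeness and reactive groups. Each was screened against the K1 strain of Plasmodium falciparum at its intra-erythrocytic stage in human red blood cells, using previously published standard procedures and a reference drug as positive control. The table reports IC50 for antiplasmodial potency.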

[6] = test system: Trypanosoma brucei brucei; assay: WHO-TDR: Human African Trypanosomiasis (HAT); format: functional, organism-based; settings: Squib-427
Outline: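 Following previously published standard procedures, with reference drugs as positive controls, a whole-organism assay was run against bloodstream-form Trypanosoma brucei, Squib 427 strain. The compounds, 10,000 in all, came from a diverse Life Chemicals library filtered for drug-likeness and reactive groups. Reported values are IC50 for antiparasitic potency.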

[7] = WHO-TDR: Cytotoxicity; format: toxicity, cell-based; settings: human, MRC5 cells
[8] = test system: Brugia malayi; assay: WHO-TDR: Lymphatic Filariasis; format: functional; design: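 tested at 10 µM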
Outline: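 Percent inhibition and IC50 describe activity against Brugia malayi microfilariae in a whole-organism screen. The screen used previously published standard procedures with reference drugs as positive controls. Compounds came from a diverse Life Chemicals library of 10,000, filtered for drug-likeness and reactive groups.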

Structure (SMILES) | IC50 [1] | % Inhibition [2] | IC50 [3] | % Inhibition [4] | IC50 [5] | IC50 [6] | IC50 [7] | % Inhibition [8]
CCC(C(=O)Nc1cc(-c2cn3nc(OC)ccc3n2)ccc1Cl)c1ccccc1 (stereo not drawn) | 8.38 µg/mL (≈ 19.9 µM) | 100% | > 12.6 µg/mL | 0% | > 12.6 µg/mL | > 12.6 µg/mL | > 12.6 µg/mL | 0%
CCOC(=O)Cn1/c(=N\C(=O)CCCS(=O)(=O)Cc2ccccc2)sc2cc(F)ccc21 | > 14.4 µg/mL | 100% | > 14.4 µg/mL | 0% | > 14.4 µg/mL | > 14.4 µg/mL | > 14.4 µg/mL | 0%
O=C(Cc1csc(NC(=O)c2ccc(=O)[nH]c2)n1)NCc1cccs1 | > 11.2 µg/mL | 0% | > 11.2 µg/mL | 100% | > 11.2 µg/mL | > 11.2 µg/mL | > 11.2 µg/mL | 20%
Cc1ccnc(Nc2ccc(NCCNS(=O)(=O)c3ccc(F)cc3)nn2)c1 | 4.13 µg/mL (≈ 10.3 µM) | 100% | 3.91 µg/mL (≈ 9.71 µM) | 0% | 12.1 µg/mL (≈ 30 µM) | 3.91 µg/mL (≈ 9.71 µM) | > 12.1 µg/mL | 50%
O=C(Nc1nnc(-c2ccc(Br)s2)o1)C1CCCN1S(=O)(=O)c1cccs1 (stereo not drawn) | > 14.7 µg/mL | 0% | 0.475 µg/mL (≈ 0.971 µM) | 8.3% | > 14.7 µg/mL | 6.68 µg/mL (≈ 13.6 µM) | > 14.7 µg/mL | 0%
O=C(Nc1nc(-c2ccccn2)cs1)C1CCN(S(=O)(=O)c2ccc(Cl)cc2)CC1 | 4.3 µg/mL (≈ 9.28 µM) | 100% | > 13.9 µg/mL | 0% | 12.7 µg/mL (≈ 27.5 µM) | 4.13 µg/mL (≈ 8.93 µM) | > 13.9 µg/mL | 0%
O=C(c1ccco1)N(CCCn1ccnc1)c1nc2c(F)cc(F)cc2s1 | 3.97 µg/mL (≈ 10.2 µM) | 100% | > 12.7 µg/mL | 0% | 0.533 µg/mL (≈ 1.37 µM) | 4.08 µg/mL (≈ 10.5 µM) | 7.77 µg/mL (≈ 20 µM) | 0%
O=C(NCCNc1ccc(Nc2ccncc2)nn1)Nc1ccc(Cl)cc1 | > 11.5 µg/mL | 100% | > 11.5 µg/mL | 0% | > 11.5 µg/mL | > 11.5 µg/mL | > 11.5 µg/mL | 0%
COc1ccc(OC)c(S(=O)(=O)NCCNc2ccc(Nc3cc(C)ccn3)nn2)c1 | > 13.3 µg/mL | 100% | > 13.3 µg/mL | 0% | 5.13 µg/mL (≈ 11.5 µM) | 4.66 µg/mL (≈ 10.5 µM) | > 13.3 µg/mL | 50%
Cc1ccnc(Nc2ccc(N3CCN(C(=O)Nc4cccc(F)c4)CC3)nn2)c1 | > 12.2 µg/mL | 100% | > 12.2 µg/mL | 0% | > 12.2 µg/mL | 5.79 µg/mL (≈ 14.2 µM) | > 12.2 µg/mL | 75%
Cc1nnc(NC(=O)CSc2nc(-c3ccccc3)c(N)s2)s1 | > 10.9 µg/mL | 0% | 0.353 µg/mL (≈ 0.971 µM) | 16.7% | > 10.9 µg/mL | > 10.9 µg/mL | > 10.9 µg/mL | 33.33%
Cc1cc(-c2nnc(NC(=O)c3nc4ccccc4s3)o2)nn1C | 3.72 µg/mL (≈ 10.9 µM) | 100% | > 10.2 µg/mL | 0% | > 10.2 µg/mL | > 10.2 µg/mL | > 10.2 µg/mL | 33.33%
Cc1ccc(-c2cc(CC(=O)Nc3cccc(C)n3)no2)cc1 | > 9.22 µg/mL | 100% | > 9.22 µg/mL | 0% | > 9.22 µg/mL | > 9.22 µg/mL | > 9.22 µg/mL | 0%
CS(=O)(=O)N1CCCCC1C(=O)Nc1nc2c(Cl)c(Cl)ccc2s1 (stereo not drawn) | > 12.2 µg/mL | 100% | > 12.2 µg/mL | 0% | > 12.2 µg/mL | > 12.2 µg/mL | > 12.2 µg/mL | 0%
O=C(Nc1nc2c(s1)CCCC2)C1CCN(S(=O)(=O)c2ccc(F)cc2)CC1 | 2.79 µg/mL (≈ 6.58 µM) | 100% | > 12.7 µg/mL | 0% | > 12.7 µg/mL | 4.07 µg/mL (≈ 9.6 µM) | > 12.7 µg/mL | 0%
COc1cccc(-c2cc(CC(=O)NCc3c(F)cccc3F)no2)c1 | > 10.8 µg/mL | 100% | 3.48 µg/mL (≈ 9.71 µM) | 0% | > 10.8 µg/mL | > 10.8 µg/mL | > 10.8 µg/mL | 0%
Cn1ccnc1N1CCN(CC(=O)Nc2ccc(OC(F)(F)F)cc2)CC1 | > 11.5 µg/mL | 50% | 0.372 µg/mL (≈ 0.97 µM) | 0% | > 11.5 µg/mL | 5.13 µg/mL (≈ 13.4 µM) | > 11.5 µg/mL | 0%
O=S(=O)(CCCOc1ccc2c(c1)OCO2)NC1CCN(Cc2ccccc2)CC1 | 13 µg/mL (≈ 30 µM) | 100% | > 13 µg/mL | 16.7% | > 13 µg/mL | 8.57 µg/mL (≈ 19.8 µM) | > 13 µg/mL | 0%
CC(C)(C)n1ncc2c(=O)n(CCC(=O)NCc3ccccc3Cl)cnc21 | > 11.6 µg/mL | 0% | > 11.6 µg/mL | 100% | > 11.6 µg/mL | > 11.6 µg/mL | > 11.6 µg/mL | 20%
CCc1ccc(NC(=O)N2CCN(c3ccc(Nc4cc(C)ccn4)nn3)CC2)cc1 | > 12.5 µg/mL | 100% | > 12.5 µg/mL | 0% | 8.24 µg/mL (≈ 19.7 µM) | > 12.5 µg/mL | > 12.5 µg/mL | 50%
COc1cccc(OCC(=O)N2CCN(c3nccn3-c3cccc(Cl)c3)CC2)c1 | 9.15 µg/mL (≈ 21.4 µM) | 0% | 0.45 µg/mL (≈ 1.05 µM) | 0% | 12.2 µg/mL (≈ 28.5 µM) | 4.61 µg/mL (≈ 10.8 µM) | > 13.9 µg/mL | 0%
NC(=O)CSc1nc(-c2ccccc2)c(NC(=O)c2cc3ccccc3o2)s1 | > 12.3 µg/mL | 100% | > 12.3 µg/mL | 25% | > 12.3 µg/mL | > 12.3 µg/mL | > 12.3 µg/mL | 33.33%
CCOC(=O)c1sc(NC(=O)C2CCCN2S(C)(=O)=O)nc1-c1ccccc1 (stereo not drawn) | > 12.7 µg/mL | 100% | > 12.7 µg/mL | 0% | > 12.7 µg/mL | > 12.7 µg/mL | > 12.7 µg/mL | 0%
Cc1n[nH]c(C)c1CCc1nc(-c2ccc(Cl)cc2)no1 | 1.8 µg/mL (≈ 5.96 µM) | 100% | > 9.08 µg/mL | 0% | 1.14 µg/mL (≈ 3.78 µM) | 2.13 µg/mL (≈ 7.03 µM) | > 9.08 µg/mL | 0%
Cc1cc(C)cc(NC(=O)NCCNc2ccc(Nc3ccccn3)nn2)c1 | > 11.3 µg/mL | 100% | 0.367 µg/mL (≈ 0.972 µM) | 0% | > 11.3 µg/mL | > 11.3 µg/mL | > 11.3 µg/mL | 0%
COc1ccc(S(=O)(=O)NCC(c2cccc3ccccc23)N(C)C)cc1C (stereo not drawn) | > 12 µg/mL | 100% | > 12 µg/mL | 0% | > 12 µg/mL | 4.02 µg/mL (≈ 10.1 µM) | > 12 µg/mL | 0%
